Screening data from PubChem BioAssay.
In the library only some 3.5% were active in any assay of this set; here they are far more common.
RGS4 block = human RGS4 inhibition | hit rate 0.45% among 310,000 | HEK293 M3R/RGS4 inducible, Fluo-4 calcium flux; active compounds read high; triggered by carbachol at its EC20 | P49798 | B-score at 10 µM;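 active means B-score, a plate-corrected calcium signal, over three deviations above library mean, with baseline fluorescence within five deviations of library mean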;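 further: RGS4 expression induced by doxycycline in cells with stable M3 receptor; B-score is computed from the integrated fluorescence ratio over baseline after carbachol; higher B-score means a larger calcium signal and so more RGS4 inhibition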
Target sequence (P49798 whole entry, looked up): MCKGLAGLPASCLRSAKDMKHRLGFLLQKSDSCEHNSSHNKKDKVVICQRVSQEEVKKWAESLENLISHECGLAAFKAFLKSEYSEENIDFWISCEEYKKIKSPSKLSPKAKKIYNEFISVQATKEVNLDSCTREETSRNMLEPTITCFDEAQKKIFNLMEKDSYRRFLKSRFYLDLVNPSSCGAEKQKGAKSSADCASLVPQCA
MrgX1 PAM = human MrgX1 positive allosteric modulation, primary screen; Q96LB2; hit rate 0.63% among 310,000; B-score at 10 µM; MrgX1-HEK293, Fluo-4 calcium flux, FDSS; active compounds read high;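 active means plate-corrected calcium response at least 3 library SD above typical, normal starting fluorescence, not activating the receptor alone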;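 further: compound read alongside a low EC10 to EC30 dose of BAM8-22 agonist; peak minus trough fluorescence over baseline measured at the second addition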
Target sequence (Q96LB2 whole entry, looked up): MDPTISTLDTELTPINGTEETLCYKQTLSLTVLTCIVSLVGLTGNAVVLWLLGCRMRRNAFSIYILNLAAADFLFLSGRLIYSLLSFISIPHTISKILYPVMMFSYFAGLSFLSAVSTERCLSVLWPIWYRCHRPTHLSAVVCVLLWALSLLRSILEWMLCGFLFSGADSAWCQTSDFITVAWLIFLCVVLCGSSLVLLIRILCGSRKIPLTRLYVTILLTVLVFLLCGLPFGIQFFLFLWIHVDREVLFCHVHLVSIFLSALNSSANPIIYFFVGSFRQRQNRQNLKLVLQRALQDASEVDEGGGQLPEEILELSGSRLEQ
MrgX1 agonist = agonists of human MrgX1 receptor; Q96LB2; MrgX1-HEK293 cells, Fluo-4 calcium fluorescence, agonist mode; active compounds read high; B-score at 10 µM; hit rate 0.44% among 310,000; AID 588627;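 active means calcium response B-score plate-corrected fluorescence ratio at least 3 library SD, with starting fluorescence B-score inside 5 SD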
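Test system: HEK293 cells stably expressing human MrgX1 receptor; Input: fifteen thousand cells per well; Dosing: compound delivered in addition one of three; Schedule: overnight seeding, then 1 h dark dye loading; Technique: Fluo-4 NW calcium fluorescence; Measure: B-scored fluorescence response ratio; Controls: positive and negative controls per plate.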
MrgX1 antag = antagonists of human MrgX1 receptor; hit rate 1.3% among 310,000; Q96LB2; B-score at 10 µM; MRGX1-HEK293 calcium flux, Fluo-4, BAM8-22 antagonism; active compounds read low;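 active means calcium-response B-score plate-corrected more than 3 library SD below zero, starting fluorescence within 5 deviations, no agonist response on first addition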;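 further: peak minus trough fluorescence over baseline after final BAM8-22 challenge near maximal dose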
RGS4 pot = RGS4 potentiation or activation | HEK293 M3R/inducible RGS4, carbachol calcium flux Fluo4; active compounds read low | B-score at 10 µM | hit rate 0.92% among 310,000 | AID 463111;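 active means B-score of the integrated calcium signal more than 4 SD below the library mean, with starting fluorescence not abnormally high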;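 further: negative B-score means reduced calcium response which marks RGS4 activation or potentiation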
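Test system: HEK293 cells with stable M3R and inducible RGS4; also added: carbachol at ECmax as muscarinic agonist stimulus; schedule: dye loading 30 min 37 °C, buffer rest 30 min RT; technique: kinetic calcium fluorescence imaging with Fluo4-AM dye, 2 µM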
MrgX1 antag conf = confirmation of human MrgX1 receptor antagonists; shares compounds with MrgX1 antag; MrgX1-HEK293, BAM8-22 calcium flux, Fluo-4; active compounds read low; remaining BAM8-22 calcium response % of control (active compounds read low), % at 10 µM; hit rate 19% among 2,300;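 active means remaining agonist calcium response no higher than 100% minus 3 SD of agonist-only control wells, with starting fluorescence near control levels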;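 further: agonist BAM8-22 given at a near maximal EC90 to ECmax level; peak minus minimum fluorescence divided by baseline after agonist addition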
HEK293 Ca flux = activity in parental HEK293 cells lacking MrgX1 | shares compounds with MrgX1 antag | Fluo-4 calcium fluorescence, FDSS | fluorescence ratio F(max-min)/F0 at 10 µM | hit rate 2% among 4,000 | AID 624111;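 active means duplicate-averaged calcium fluorescence ratio at least three times the standard deviation of buffer wells, a nonspecific response in parental cells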
HEK293 Ca counter = MrgX1 allosteric activator counter-screen hit in parental HEK293 cells; shares compounds with MrgX1 antag; parental HEK293 calcium flux, Fluo-4 fluorescence ratio; active compounds read high; fluorescence ratio F(max-min)/F0 at 10 µM; hit rate 0.4% among 4,000; AID 624114;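 active means calcium fluorescence ratio, averaged over duplicates, at least 3 SD of the buffer-well ratio, meaning a nonspecific response in receptor-free cells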;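 further: untransfected parental HEK293 lacking MrgX1 used as counterscreen for MrgX1 allosteric activators; fluorescence change taken during the second addition on a kinetic imager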
HEK293 Ca cntr2 = MrgX1 activator counter-screen hit in parental HEK293 cells. shares compounds with MrgX1 antag. Fluo-4 calcium fluorescence (FDSS); active compounds read high. fluorescence ratio F(max-min)/F0 at 10 µM. hit rate 8.7% among 4,000. AID 624115;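 active means calcium fluorescence ratio at least three times the spread of buffer wells, meaning a non-specific response in parental cells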
Numbers without * were called inactive; i = inactive; · = no result shown.

SMILES	RGS4 block	MrgX1 PAM	MrgX1 agonist	MrgX1 antag	RGS4 pot	MrgX1 antag conf	HEK293 Ca flux	HEK293 Ca counter	HEK293 Ca cntr2
CC1(c2ccc(OC(F)F)cc2)NC(=O)N(CC(=O)Nc2ccc(S(N)(=O)=O)cc2)C1=O (stereo unspecified)	i	i	i	-6.9*	i	i	i	i	i
O=C(CCC1CCCN(C(=O)CCC(F)(F)F)C1)NCc1ccc(F)c(F)c1 (stereo unspecified)	i	i	i	-4.8*	i	i	i	i	i
CC1=Nc2ccc3ccccc3c2C1(C)C	i	i	i	-5.8*	i	i	i	i	i
O=C(NNC(=S)NC(=O)c1sc2ccccc2c1Cl)c1ccc(Cl)cc1	i	i	i	-18*	i	i	i	i	i
Nc1ccc(-c2nc3c(ccc4ccccc43)[nH]2)cc1	i	i	i	i	i	·	·	·	·
C/C(=N\N1CCN(c2ccc(Cl)cc2)CC1)c1cccc([N+](=O)[O-])c1	i	i	i	i	i	·	·	·	·
C#CCOCCOCCOCCNc1nc(N2CCN(C(=O)[C@H]([C@@H](C)CC)n3cc([C@@H](N)CC(C)C)nn3)CC2)nc(N2CCN(C(=O)[C@H](CCCCN)n3cc([C@@H](N)CO)nn3)CC2)n1	i	i	i	i	i	·	·	·	·
C=C1CCN([C@@H](C)C(=O)OCc2cccc(C)c2)S(=O)(=O)c2ccccc21	i	i	i	-11*	i	i	i	i	i
Cc1ccc(S(=O)(=O)N(CC(=O)N=Nc2c(O)[nH]c3ccccc23)c2cccc(C)c2)cc1	i	i	i	i	i	·	·	·	·
Cc1sc2nc(CSc3ccccc3)nc(N3CCC(C(N)=O)CC3)c2c1C	i	i	i	-11*	i	i	i	i	i
CCOC(=O)c1cnn(-c2ccccc2)c1N	i	i	i	-4.7*	i	i	i	i	i
O=C(Nc1nnc(-c2cccs2)o1)c1ccc(S(=O)(=O)N2CCOCC2)cc1	i	i	i	i	i	·	·	·	·
CC12CCC(=O)N1C(C(=O)NNC(=O)COc1cccc(C(F)(F)F)c1)CS2 (stereo unspecified)	i	i	i	i	i	·	·	·	·
Nc1ccc(O)c(-c2nc3ccccc3s2)c1	i	i	i	i	i	·	·	·	·
CCn1c2ccccc2c2cc(NC(=O)COC(=O)c3ccc(O)cc3)ccc21	i	i	i	-7.7*	i	i	i	i	i
CCC(CO)n1c(=S)[nH]c2cc(OC)c(OC)cc2c1=O (stereo unspecified)	i	i	i	-4.6*	i	i	i	i	i
CCOc1cnc(-c2ccc(OC)cc2)o1	i	i	i	-4.6*	i	i	i	i	i
COC(=O)[C@]1(C)N[C@H](c2ccc(SC3CCCCC3)cc2)[C@@H]2C(=O)N(C)C(=O)[C@@H]21	i	i	i	-7.9*	i	i	i	i	i
CC(=O)Nc1ccc(S(=O)(=O)Nc2nc3ccccc3nc2Nc2ccc(N)cc2)cc1	i	i	i	-6.2*	i	75%*	i	i	i
Cc1ccc2[nH]c(=O)c(CN(Cc3cccs3)Cc3nnnn3CC3CCCO3)cc2c1 (stereo unspecified)	i	i	i	i	i	·	·	·	·
O=C(Cn1cnc2c(oc3ccccc32)c1=O)c1ccccc1	i	i	i	-8.2*	i	i	i	i	i
CCOc1ccc(CCNC(=O)COC(=O)c2cc(=O)[nH]c3ccccc23)cc1OCC	i	i	i	i	i	·	·	·	·
CCOC(=O)CN1C(=O)N[C@@H](c2cccc(C(F)(F)F)c2)[C@@H](C(=O)OC)[C@H]1C	i	i	i	-6.1*	i	i	i	i	i
CC(C)(CNC(=O)c1cc2ccccc2o1)N1CCOCC1	i	i	i	-4.5*	i	i	i	i	i
COc1ccc(C)cc1NC(=O)CCN1CC(C)OC(C)C1 (stereo unspecified)	i	i	i	-5.1*	i	i	i	i	i
SMILES	RGS4 block	MrgX1 PAM	MrgX1 agonist	MrgX1 antag	RGS4 pot	MrgX1 antag conf	HEK293 Ca flux	HEK293 Ca counter	HEK293 Ca cntr2
Cc1ccc(S(=O)(=O)N2CCN(CC(O)c3ccccc3)CC2)cc1C (stereo unspecified)	i	i	i	-5*	i	i	i	i	i
Cn1c(N)c(C(=O)COC(=O)[C@@H]2CCCN2S(=O)(=O)c2ccc(Cl)cc2)c(=O)n(C)c1=O	i	i	i	-6.1*	i	i	i	i	i
CCc1nc2ccc(C(=O)N3CCN(c4ccccc4F)CC3)cc2nc1CC	i	i	i	i	i	·	·	·	·
CCNC(=S)N/N=C/c1ccc(OCC(=O)Nc2ccc(C)cc2)cc1	i	i	i	-10*	i	i	i	i	i
O=C(NN=C1CCCC1)c1cc(Cl)cc(Cl)c1O	i	i	i	i	i	·	·	·	·
CC(C)CCN(C)C1CCN(C(=O)Nc2c(F)cccc2F)CC1	i	i	i	i	i	·	·	·	·
CCOC(=O)c1c(C)[nH]c2cc(Br)c(O)cc12	i	i	i	-7.4*	i	73%*	i	i	i
CN(C)c1ccc(N=C/C=C2/N(C)c3ccccc3C2(C)C)cc1	i	·	·	·	i	·	·	·	·
CNc1oc(-c2ccc(Cl)cc2)nc1P(=O)(c1ccccc1)c1ccccc1	i	i	i	i	i	·	·	·	·
COc1ccc(Cl)cc1-n1c(C)ccc1C	i	i	i	-8.4*	i	i	i	i	i
CN(C)c1ccnc2sc3c(=O)n(-c4ccccc4)cnc3c12	i	i	i	-4.6*	i	i	i	i	i
